Tests used:
[1] = target: Transient receptor potential cation channel subfamily V member 1 (Rattus norvegicus) (UniProt O35433); test: Ratio of compound IC50 to ATC-120 IC50 for TRPV1 in Sprague-Dawley rat DRG neuron
[2] = target: Transient receptor potential cation channel subfamily V member 1 (Rattus norvegicus) (UniProt O35433); test: Ratio of compound IC50 to SC-0030 IC50 for TRPV1 in Sprague-Dawley rat DRG neuron
[3] = target: T1, Transient receptor potential cation channel subfamily V member 1 (Rattus norvegicus, UniProt O35433); test: Agonist activity at TRPV1 in Sprague-Dawley rat DRG neuron assessed as intracellular 45Ca2+ influx by scintillation counting; type: functional, cell-based
[4] = target: T1, Transient receptor potential cation channel subfamily V member 1; test: Antagonist activity at TRPV1 in Sprague-Dawley rat DRG neuron assessed as reduction of capsaicin-stimulated intracellular 45Ca2+ influx by scintillation counting; type: functional, cell-based
Procedure, shortened: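 Neonatal rat spinal DRG neurons, dissociated with collagenase then trypsin (30 min each, 37 °C), cultured 3 days in horse-serum DME/F12 with C6-glioma-conditioned medium. Neurons were given ⁴⁵Ca²⁺ plus capsaicin with compound for 10 min at room temperature in HEPES (10 mM, pH 7.4) Ca/Mg-free HBSS, then washed and dried.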

T1 sequence (O35433 whole entry): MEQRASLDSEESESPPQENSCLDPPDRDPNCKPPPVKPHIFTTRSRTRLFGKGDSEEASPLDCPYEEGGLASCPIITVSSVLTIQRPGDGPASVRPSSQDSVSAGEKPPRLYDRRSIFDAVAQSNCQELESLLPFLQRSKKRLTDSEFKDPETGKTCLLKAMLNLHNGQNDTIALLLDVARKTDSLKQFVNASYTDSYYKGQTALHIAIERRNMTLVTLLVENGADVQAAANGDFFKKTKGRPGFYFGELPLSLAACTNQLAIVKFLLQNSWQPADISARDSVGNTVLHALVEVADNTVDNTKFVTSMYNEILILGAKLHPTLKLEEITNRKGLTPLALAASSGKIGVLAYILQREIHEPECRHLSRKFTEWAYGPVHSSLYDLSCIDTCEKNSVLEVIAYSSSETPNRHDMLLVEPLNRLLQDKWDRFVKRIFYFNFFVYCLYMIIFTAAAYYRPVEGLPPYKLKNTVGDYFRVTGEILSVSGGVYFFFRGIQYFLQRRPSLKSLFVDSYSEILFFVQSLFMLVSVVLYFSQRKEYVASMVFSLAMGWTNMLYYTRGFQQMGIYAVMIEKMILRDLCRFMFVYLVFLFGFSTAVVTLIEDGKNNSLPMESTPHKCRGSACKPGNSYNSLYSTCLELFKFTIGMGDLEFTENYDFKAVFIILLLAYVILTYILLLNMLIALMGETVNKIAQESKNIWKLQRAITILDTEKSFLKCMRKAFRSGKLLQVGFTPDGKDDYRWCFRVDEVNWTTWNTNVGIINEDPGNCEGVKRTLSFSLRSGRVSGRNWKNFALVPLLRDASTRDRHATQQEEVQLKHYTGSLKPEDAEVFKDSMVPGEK
Transient receptor potential cation channel subfamily V member 1 (Rattus norvegicus), sequence (O35433 whole entry): as above

| SMILES | Ratio IC50 [1] | Ratio IC50 [2] | EC50 [3] | IC50 [4] |
| --- | --- | --- | --- | --- |
| C[Si](C)(C)c1ccc(CNC(=S)NCc2ccc(NS(C)(=O)=O)c(F)c2)cc1 | 4 | 4 | > 100000 nM | 160 nM |
| CC(C)(C)c1ccc(CNC(=S)NCc2ccc(NS(C)(=O)=O)c(F)c2)cc1 | – | – | > 100000 nM | 40 nM |
| CC[Si](CC)(CC)c1ccc(CNC(=S)NCc2ccc(NS(C)(=O)=O)cc2)cc1 | – | – | > 100000 nM | 3100 nM |
| CC[Si](C)(C)c1ccc(CNC(=S)N[C@H](C)c2ccc(NS(C)(=O)=O)cc2)cc1 | – | – | > 100000 nM | 670 nM |
| C[Si](C)(C)c1ccc(CNC(=S)NCc2ccc(NS(C)(=O)=O)cc2)cc1 | – | – | > 100000 nM | 150 nM |
| C[C@@H](NC(=S)NCc1ccc(C(C)(C)C)cc1)c1ccc(NS(C)(=O)=O)cc1 | – | – | > 100000 nM | 50 nM |
| C[C@@H](NC(=S)NCc1ccc([Si](C)(C)C)cc1)c1ccc(NS(C)(=O)=O)cc1 | 4 | 4 | > 100000 nM | 210 nM |
| CC[Si](C)(C)c1ccc(CNC(=S)NCc2ccc(NS(C)(=O)=O)cc2)cc1 | – | – | > 100000 nM | 1200 nM |
| CC[Si](CC)(CC)c1ccc(CNC(=S)N[C@H](C)c2ccc(NS(C)(=O)=O)cc2)cc1 | – | – | > 100000 nM | 1500 nM |

From ChEMBL document CHEMBL1157677, “Silicon switch approach in TRPV1 antagonist MK-056 and its analogues” (Bioorg Med Chem, 2010)
